Among the data in the RNAGym collection of RNA variant scans (doi:10.1126/science.aae0568) are yeast fitness values, retold here.

B1: tRNA (parent)
chain: GUUCCGUUGGCGUAAUGGUAACGCGUCUCCCUCCUAAGGAGAAGACUGCGGGUUCGAGUCCCGUACGGAACG

This sample holds only a part of the variants without activity.

In this series the parent is B1. The series can be described thus: yeast fitness relative to wild type (ratio to wild type); higher = fitter; tRNA-Arg(CCU), competitive growth, 37 C, YPD. In outline:
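Gene amplicons from the start population and from each of six end populations were read by 100-nucleotide paired-end sequencing. Those end populations came from pooled Saccharomyces cerevisiae strains carrying tRNA-Arg(CCU) gene variants at the native locus, competed in YPD at 37°C for 24 hours. Fitness relative to wild type was worked out from changes in genotype frequencies. Genotypes needed ≥ 100 starting reads, and estimates < 0.5 were set to 0.5.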
As for G25C C27G C62U, the yeast fitness worked out at 0.597.

Take G25C C31U G68U: the yeast fitness came to 0.587.

Turning to G25C A65C, the yeast fitness worked out at 1.03.

Take G25C G38A A65G: the yeast fitness amounted to 1.04.

For G25C C62G C66G G67U, the yeast fitness is at most 0.5.

As to G25C G38C G48C C49G, the yeast fitness is at most 0.5.

As for G25C C34G G39U U47G, the yeast fitness was at most 0.5.

As to G25C G56A, the yeast fitness came to 0.962.

For the variant G25C G39C, the yeast fitness was 0.685.

As to G25C G39C G44C C60U G68C, the yeast fitness was at most 0.5.

In the case of G25C U28C U59C, the yeast fitness came out at 0.694.

Regarding G25C C29G C46G, the yeast fitness is at most 0.5.

As for G25C C60A G67C, the yeast fitness is at most 0.5.

In the case of G25C G39C U54G A65U, the yeast fitness was determined as 0.514.

In the case of G25C U53C G58A, the yeast fitness was 0.605.

On to G25C A45U C60A, for which the yeast fitness is at most 0.5.

G25C C55U A57U: the yeast fitness worked out at 0.551.

Turning to G25C G67C, the yeast fitness worked out at 0.797.

With G25C C49U G51A A57G, the yeast fitness was at most 0.5.

Regarding G25C C31U U32A C49U, the yeast fitness was at most 0.5.

As for G25C C30G U32G A42C C49U, the yeast fitness amounted to 0.543.

For the variant G25C G58C G68A, the yeast fitness came out at 0.639.

For the variant G25C C27G G58A, the yeast fitness is at most 0.5.

As for G25C A40U C49U, the yeast fitness came to 0.66.

As for G25C G67A G68A, the yeast fitness is 0.655.

For G25C A70U, the yeast fitness was determined as 0.867.

On to G25C A70C, for which the yeast fitness came out at 1.05.

On to G25C A70G, for which the yeast fitness worked out at 0.873.

For G25C U26G G51C, the yeast fitness was at most 0.5.

Consider G25C C31A G48A C61A A65G, for which the yeast fitness is 0.558.

Turning to G25C C34U A36C G41A C49G, the yeast fitness is at most 0.5.

With G25C G68A A69G, the yeast fitness stood at 0.607.

In the case of G25C G51A G67A, the yeast fitness amounted to 0.73.

Take G25C G39C G44C: the yeast fitness was at most 0.5.

Take G25C U32A C60A: the yeast fitness was at most 0.5.

Take G25C C34U A45C: the yeast fitness turned out to be 0.54.

G25C C29A: the yeast fitness stood at 0.696.

In the case of G25C C27A G51A, the yeast fitness was 0.549.

G25C C30U U54C: the yeast fitness was at most 0.5.

With G25C C46A G50C, the yeast fitness is 0.618.

In the case of G25C C34A C66U, the yeast fitness turned out to be 0.54.

On to G25C U26C, for which the yeast fitness amounted to 0.904.

With G25C A42G C55U, the yeast fitness was at most 0.5.

As for G25C C29A G52A G67A, the yeast fitness is at most 0.5.

With G25C A45C C46A, the yeast fitness was found to be 0.991.

Turning to G25C A40U G48C, the yeast fitness is at most 0.5.

As for G25C C29U C33U A40G G52A U59C A65U, the yeast fitness was at most 0.5.

For the variant G25C U35A, the yeast fitness is 0.604.

With G25C U35C, the yeast fitness came out at 0.862.

Consider G25C C30G C33U A45G U47G G50C G63A, for which the yeast fitness was at most 0.5.

Turning to G25C A40U A42C C61A C66U, the yeast fitness is at most 0.5.

G25C G41C C46U C61G: the yeast fitness was at most 0.5.

Regarding G25C G63A A65C, the yeast fitness turned out to be 0.6.

As to G25C G39A G63C A70U, the yeast fitness was at most 0.5.

With G25C A40C C55U, the yeast fitness amounted to 0.708.

As to G25C C31U U53C, the yeast fitness amounted to 0.633.

Turning to G25C C34A C46U, the yeast fitness turned out to be 0.555.

Consider G25C C61U C66U, for which the yeast fitness amounted to 0.652.

Regarding G25C C29G G41A C49U G63A A65G C66U, the yeast fitness was at most 0.5.

In the case of G25C A40G A57C A69U A70C, the yeast fitness was at most 0.5.

Take G25C C46U G50A C66U: the yeast fitness stood at 0.716.

For G25C A40G A65C, the yeast fitness turned out to be 0.653.

On to G25C C33A A43U A57U A69U, for which the yeast fitness is at most 0.5.

Consider G25C G41C C46U U59C A65U, for which the yeast fitness is at most 0.5.

Consider G25C U26G C46G A70U, for which the yeast fitness came out at 0.62.

As to G25C A40U A42C G52A U64C C66U, the yeast fitness was at most 0.5.

For G25C C29U C33A C49G, the yeast fitness turned out to be 0.714.

As to G25C A45C, the yeast fitness was 1.06.

For G25C A45G, the yeast fitness worked out at 0.869.

With G25C C46G U64G, the yeast fitness was at most 0.5.

With G25C C33U G50C, the yeast fitness was at most 0.5.

In the case of G25C U64A, the yeast fitness is 0.709.

With G25C G52A U54G, the yeast fitness is at most 0.5.

Regarding G25C G41C G68C, the yeast fitness came to 0.565.

In the case of G25C C31U, the yeast fitness worked out at 0.87.

In the case of G25C C34U G41A C49G, the yeast fitness was determined as 0.54.

For the variant G25C C34U C66U, the yeast fitness is at most 0.5.

Take G25C A43U G50A A70C: the yeast fitness is at most 0.5.

Turning to G25C C33A A57U, the yeast fitness worked out at 0.718.

G25C U32A A40C: the yeast fitness was at most 0.5.

G25U: the yeast fitness is 0.937.

Take G25C U32G G44A C46G: the yeast fitness was at most 0.5.

For the variant G25C A42U C46U, the yeast fitness came out at 0.502.

In the case of G25C C46G C49U U64G, the yeast fitness was at most 0.5.

G25C U32C C46U G50A: the yeast fitness was 0.667.

Turning to G25C C29G C60G, the yeast fitness was at most 0.5.

With G25C U47C, the yeast fitness was 0.954.

Take G25C U35C A42C C46A G48C C61A: the yeast fitness was at most 0.5.

Turning to G25C U47G G52A, the yeast fitness was determined as 0.549.

Regarding G25C C29U A42U, the yeast fitness was determined as 0.664.

In the case of G25C C31U U35C, the yeast fitness was found to be 0.53.

In the case of G25C G41A, the yeast fitness is 0.789.

As for G25C U28C C55A, the yeast fitness was 0.539.

Turning to G25C U28A C33A, the yeast fitness stood at 0.539.

As to G25C U26G C46G A69U, the yeast fitness came out at 0.521.

As to G25C U47C G63A A65C, the yeast fitness was at most 0.5.

On to G25C G68A, for which the yeast fitness is 0.817.

Regarding G25C G68C, the yeast fitness came out at 0.796.

Consider G25C U26G C46G, for which the yeast fitness is 0.576.

Take G25C C61G G67C: the yeast fitness came to 0.527.

For G25C G58C, the yeast fitness stood at 1.

As to G25C C31G C34G C61U A69U, the yeast fitness is at most 0.5.

For G25C C31G A42G U54G, the yeast fitness was at most 0.5.

Regarding G25C C31U U32A C55A A69U, the yeast fitness was at most 0.5.

For G25C A42G A45C U47C C62U, the yeast fitness is at most 0.5.

Take G25C A43U C61G G67C: the yeast fitness is at most 0.5.

Turning to G25C U26G C46G C60G, the yeast fitness was at most 0.5.

For the variant G25C A42G, the yeast fitness worked out at 0.911.

Consider G25C C33A A45C C46A, for which the yeast fitness was 0.518.

Turning to G25C G58C G67C, the yeast fitness is 0.706.

In the case of G25C G41C C46U A65U, the yeast fitness was found to be 0.551.

Regarding G25C A40C, the yeast fitness came out at 0.848.

Turning to G25C A40G, the yeast fitness came out at 0.645.

G25C C46A G58A: the yeast fitness is at most 0.5.

With G25C C31A A37C U47C C61U, the yeast fitness worked out at 0.702.

G25C C30G C60U: the yeast fitness is at most 0.5.

As to G25C C31A A43U U54A, the yeast fitness was at most 0.5.

On to G25C G51C, for which the yeast fitness was found to be 0.654.

With G25C C46U G50A, the yeast fitness was determined as 0.889.

G25C A69C: the yeast fitness amounted to 1.07.

Take G25C C46G: the yeast fitness was 0.938.

G25C C46U: the yeast fitness worked out at 1.06.

With G25C A43C C62A U64G C66G, the yeast fitness is at most 0.5.

Regarding G25C C33A, the yeast fitness stood at 0.758.

Regarding G25C C33G, the yeast fitness amounted to 0.662.

G25C G56C C61G: the yeast fitness is at most 0.5.

For the variant G25C U35A A37U G67A A70G, the yeast fitness is at most 0.5.

Consider G25C C30G A36U C46U A65G, for which the yeast fitness is at most 0.5.

In the case of G25C C34A, the yeast fitness amounted to 0.625.

Take G25C C34G C61U C66G: the yeast fitness is at most 0.5.

Consider G25C U32G A65G, for which the yeast fitness is at most 0.5.

As to G25C C29G C46G G51C, the yeast fitness is at most 0.5.

Consider G25C C55A, for which the yeast fitness worked out at 0.68.

As for G25C C55G, the yeast fitness is at most 0.5.

On to G25C C49U C62G C66U, for which the yeast fitness came out at 0.539.

Consider G25C C49U G67U G68C A69U, for which the yeast fitness was at most 0.5.

On to G25C C27U, for which the yeast fitness turned out to be 0.773.

In the case of G25C C49U G51A C60A A70G, the yeast fitness is at most 0.5.

Regarding G25C G39A C66U, the yeast fitness came out at 0.504.

As to G25C U59C, the yeast fitness was found to be 0.932.

With G25C U59G, the yeast fitness came to 0.678.

As to G25C C31G C34G C61U, the yeast fitness is at most 0.5.

For the variant G25C U26G A36G C46G A70U, the yeast fitness was at most 0.5.

G25C C33G G50C U54C: the yeast fitness is at most 0.5.

Regarding G25C C46G U53G C66A, the yeast fitness came out at 0.81.

Turning to G25C A43C, the yeast fitness was 1.03.

G25C C31U G56A: the yeast fitness was 0.616.

On to G25C C31U U32A C49G C60U, for which the yeast fitness was at most 0.5.

For the variant G25C G52C, the yeast fitness is 0.574.

Turning to G25C U32C G41A, the yeast fitness is at most 0.5.

Turning to G25C C31U U32A C46U, the yeast fitness is at most 0.5.

Take G25C C62A: the yeast fitness came out at 0.845.

Regarding G25C C62U, the yeast fitness is 0.999.

For the variant G25C C27A C31G, the yeast fitness is at most 0.5.

Regarding G25C C49U, the yeast fitness was found to be 1.01.

For the variant G25C G63C, the yeast fitness stood at 0.716.

For G25C C31G G51C, the yeast fitness was at most 0.5.

G25C U26G C46G C61A A70U: the yeast fitness is at most 0.5.

In the case of G25C U26G A40U C46G A70U, the yeast fitness is at most 0.5.

On to G25C A40U A42C G52A, for which the yeast fitness was at most 0.5.

As for G25C C30U, the yeast fitness stood at 0.669.

Consider G25C C30G, for which the yeast fitness came to 0.582.

On to G25C U32C A37G A69G A70G, for which the yeast fitness is at most 0.5.

With G25C C29G C33U G39U, the yeast fitness was at most 0.5.

On to G25C C29G G52A A69U, for which the yeast fitness was at most 0.5.

With G25C A43U G50A G68A, the yeast fitness is at most 0.5.

On to G25C C29G G41A C49U A65G C66U, for which the yeast fitness turned out to be 0.583.
